# Data from PubChem BioAssay.
# Calls of active or inactive are those of the source.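 Rule for the calls, unless noted: active = viability at or below 10% of carrier control in both of two separate runs; inconclusive = viability at or below 10% in only one of the two runs; inactive = the rest.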 Square brackets hold non-standard residues; d marks the D form. Peptide text beside a SMILES is read from it. * marks the point of attachment. ξ: configuration not given here. Piv = CC(C)(C)C(=O)*; ξNva = CCCC(N)C(=O)O
# Columns and labels:
# [1] = Her2 expression decrease, cell viability multiplex – SKBR3 breast tumor cells, AlphaScreen, ATP viability, primary screen (AID 461;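 active = Her2 level under about 52% in both replicate screens, with viability over 70% of control, limit read from the data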;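 for Her2 level: lower value means less Her2 protein in the cells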;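 for viability: percent of carrier control wells set as 100% viability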); settings: SKBR3 Her2 protein level, 18-24 h, measured here: SKBR3 viability, ATP luminescence, at 10 µM
# [2] = target: Receptor tyrosine-protein kinase erbB-2 (Homo sapiens) (UniProt P04626); experiment: as above; settings: 18-24 h, at 10 µM, stronger effect = lower value
# Sequence of Receptor tyrosine-protein kinase erbB-2 (Homo sapiens) (P04626 whole entry, looked up): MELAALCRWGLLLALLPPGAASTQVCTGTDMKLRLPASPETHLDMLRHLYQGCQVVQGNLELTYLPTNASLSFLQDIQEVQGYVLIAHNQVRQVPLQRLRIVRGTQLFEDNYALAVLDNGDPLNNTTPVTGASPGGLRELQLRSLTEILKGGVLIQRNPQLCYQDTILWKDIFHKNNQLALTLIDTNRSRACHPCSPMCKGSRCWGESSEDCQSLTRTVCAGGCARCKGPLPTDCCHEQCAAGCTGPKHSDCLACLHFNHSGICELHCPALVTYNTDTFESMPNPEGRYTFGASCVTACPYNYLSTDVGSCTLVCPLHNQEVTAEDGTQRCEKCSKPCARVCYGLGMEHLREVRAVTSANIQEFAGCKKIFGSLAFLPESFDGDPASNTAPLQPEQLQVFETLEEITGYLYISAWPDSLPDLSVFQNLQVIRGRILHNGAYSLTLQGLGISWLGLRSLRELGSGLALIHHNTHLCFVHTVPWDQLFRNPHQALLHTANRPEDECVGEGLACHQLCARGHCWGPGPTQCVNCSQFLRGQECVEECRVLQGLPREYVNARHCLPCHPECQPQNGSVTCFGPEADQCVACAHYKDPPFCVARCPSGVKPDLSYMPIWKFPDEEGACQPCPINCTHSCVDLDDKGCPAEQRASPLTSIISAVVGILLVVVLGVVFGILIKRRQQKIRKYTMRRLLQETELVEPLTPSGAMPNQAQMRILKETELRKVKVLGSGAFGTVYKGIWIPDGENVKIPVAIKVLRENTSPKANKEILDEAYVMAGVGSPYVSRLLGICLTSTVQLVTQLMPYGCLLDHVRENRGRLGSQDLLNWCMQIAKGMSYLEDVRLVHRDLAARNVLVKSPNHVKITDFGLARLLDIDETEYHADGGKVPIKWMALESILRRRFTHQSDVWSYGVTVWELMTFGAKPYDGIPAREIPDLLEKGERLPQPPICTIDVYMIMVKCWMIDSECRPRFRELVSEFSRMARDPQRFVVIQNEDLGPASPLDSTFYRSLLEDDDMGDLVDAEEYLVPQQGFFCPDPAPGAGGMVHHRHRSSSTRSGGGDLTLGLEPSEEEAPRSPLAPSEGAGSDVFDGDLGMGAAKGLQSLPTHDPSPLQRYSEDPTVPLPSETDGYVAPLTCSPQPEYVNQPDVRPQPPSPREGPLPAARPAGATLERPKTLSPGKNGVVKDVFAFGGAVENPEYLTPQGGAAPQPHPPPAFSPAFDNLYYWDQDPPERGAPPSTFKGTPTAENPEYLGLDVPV
# [3] = reduced viability of SK-BR-3 breast cancer cells – cell-based, 24 h, human, pilot screen (AID 572); settings: SK-BR-3 viability, CellTiter-Glo luminescence, at 10 µM, stronger effect = lower value;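 note: compound exposure lasted between 18 and 24 h rather than exactly 24 h; 100% = carrier-treated control wells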
# [4] = HUVEC growth inhibition – cell-based, human, primary screen (AID 575;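 active = viability at or below 30% in both replicate assays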;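 note: 100% = median of untreated cell wells with 0.1% DMSO on each plate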); settings: HUVEC proliferation, CellTiter-Glo luminescence, 72 h; at 10 µM; stronger effect = lower value
# In short: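 System: primary human umbilical vein endothelial cells; Quantity: 1250 endothelial cells in each well; Buffer or medium: supplemented EBM, 2% fetal bovine serum; Doses: one dose, 10 µM final, 0.1% DMSO; Incubation: 72 h compound incubation; Technique: ATP-based CellTiter-Glo luminescent read; Evaluation: percent of median DMSO-control luminescence; Controls: vehicle and MePR control wells.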
# [5] = H69AR cell proliferation blockers – human, duplicate replicates, primary screen (AID 580;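 active = viability at or under a set limit in both replicates, limit being median viability minus 3 SD, cut at about 48% in these data, passing the limit was not always enough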;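 note: 100% = mean luminescence of untreated wells and 0% = no signal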); settings: H69AR lung tumor cells viability, ATP luminescence, 72 h; at 10 µM; stronger effect = lower value
# [6] = MRP1 drug-resistance reversers in H69AR cells – cell-based, doxorubicin co-treatment, pilot screen (AID 601;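 active = viability loss from added drug above about 55%, and viability with drug at most 40%, in both replicates, limit read from the data, passing the limit was not always enough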); settings: CellTiter-Glo, 72 h, at 10 µM; for differential viability (reversal): stronger effect = higher value
# [7] = yeast transport mutant growth inhibition pilot in 384-well plates, post-Golgi transport modulator project (AID 636; in the data active = inhibition above about 31%); settings: absorbance 615 nm, about 18 h, stronger effect = higher value
# [8] = growth suppression of yeast trafficking mutant, preliminary HTS, modulators of trafficking downstream of Golgi apparatus project, 1536-format plate, OD 615 nm (AID 637; in the data active = inhibition above about 30%); settings: yeast transport mutant growth, absorbance 615 nm, 18 h; stronger effect = higher value
# [9] = H69AR cells + 2 uM doxorubicin, measured here: viability with 2 uM doxorubicin, stronger effect = lower value
# [10] = H69AR cells, compound alone cytotoxicity
Compound,viability [1] [%],Her2 level [2],viability [3],viability [4],viability [5],differential viability (reversal) ([6]; H69AR cells + 2 uM doxorubicin),"viability [6, 9] [%]","viability [6, 10] [%]",inhibition [7],inhibition [8]
Cn1cc(C(=O)c2ccc(F)cc2)cc1-c1nc2ccccc2n1C,91,65% (inactive),91% (inactive),76% (inactive),102% (inactive),10% (inactive),92,102,-0.4% (inactive),1.64% (inactive)
Nc1nnn(Cc2ccccc2)n1,93.5,92% (inactive),93.5% (inactive),100% (inactive),119% (inactive),22.1% (inactive),97.3,119,-5.21% (inactive),-6.98% (inactive)
Cc1cc(C)n(-c2ccc(C(=O)Nc3ccc4c(c3)OCCO4)cc2)n1,93,77.5% (inactive),93% (inactive),62.2% (inactive),89% (inactive),-6.18% (inactive),95.2,89,1.03% (inactive),-2% (inactive)
CNC(=O)c1c(O)c2cccc3c2n(c1=O)CC3,83.5,86% (inactive),83.5% (inactive),101% (inactive),89.5% (inactive),-5.95% (inactive),95.5,89.5,-0.13% (inactive),-4.52% (inactive)
Cc1nn(C)cc1NC(=O)CCSc1nc(-c2ccco2)cc(C(F)(F)F)n1,90.5,104% (inactive),90.5% (inactive),102% (inactive),87.3% (inactive),5.31% (inactive),81.9,87.3,-4.4% (inactive),23.9% (inactive)
Cc1ccccc1N(C)S(=O)(=O)c1ccc2[nH]cc(C(=O)NCC3CCCO3)c(=O)c2c1 (stereo not given),83,71% (inactive),83% (inactive),90.1% (inactive),91.7% (inactive),4.24% (inactive),87.5,91.7,-4.61% (inactive),0.17% (inactive)
CCCCN(CC)S(=O)(=O)c1ccc2c(c1)CCCN2C(C)=O,88,79.5% (inactive),88% (inactive),88.9% (inactive),104% (inactive),0.71% (inactive),103,104,-2.37% (inactive),0.48% (inactive)
COCCNC(=O)C(c1ccc(C)o1)N(Cc1ccc(OC)cc1)C(=O)Cn1nnc2ccccc21 (stereo not given),102,98% (inactive),102% (inactive),102% (inactive),97.8% (inactive),-6.28% (inactive),104,97.8,-0.53% (inactive),-0.82% (inactive)
COc1cc(C2C(C#N)=C(N)OC3=C2C(=O)CC(C)(C)C3)ccc1OC(=O)N1CCOCC1 (stereo not given),84.5,94.5% (inactive),84.5% (inactive),97.6% (inactive),98.8% (inactive),4.58% (inactive),94.2,98.8,1.49% (inactive),-7.54% (inactive)
CCOC(=O)c1ccc(CC2S/C(=C(\C#N)C(C)=O)NC2=O)cc1 (stereo not given),91.5,89.5% (inactive),91.5% (inactive),95.7% (inactive),89.6% (inactive),-4.15% (inactive),93.7,89.6,-6.53% (inactive),1.94% (inactive)
COc1ccc(Cn2nnnc2C(c2cccs2)N2CCOCC2)cc1 (stereo not given),105,123% (inactive),105% (inactive),90.9% (inactive),109% (inactive),-1.24% (inactive),111,109,3.16% (inactive),5.33% (inactive)
CN1C(=O)C2(NCCc3c2[nH]c2ccccc32)c2ccccc21 (stereo not given),114,100% (inactive),114% (inactive),86.8% (inactive),109% (inactive),12.9% (inactive),96,109,-3.82% (inactive),6.07% (inactive)
O=C1CC(c2cccc(Cl)c2)CC(O)=C1C=NCCCO (stereo not given),102,90.5% (inactive),102% (inactive),83.7% (inactive),103% (inactive),4.62% (inactive),98.1,103,-6.27% (inactive),-0.33% (inactive)
Cc1ccc(-n2nnnc2SCC(=O)c2cc(C)n(CC3CCCO3)c2C)cc1 (stereo not given),83.5,106% (inactive),83.5% (inactive),70.8% (inactive),86% (inactive),-9.62% (inactive),95.7,86,-5.07% (inactive),0.48% (inactive)
CCSc1nnc(NC(=O)CSc2nnc(Cc3cccn3C)n2-c2ccc(C)cc2)s1,95.5,108% (inactive),95.5% (inactive),78.4% (inactive),88.8% (inactive),-7.38% (inactive),96.1,88.8,-1.56% (inactive),-5.24% (inactive)
N=c1c(C(=O)NCc2ccc3c(c2)OCO3)cc2c(=O)n3ccccc3nc2n1Cc1cccnc1,73.5,68% (inactive),73.5% (inactive),87% (inactive),78.8% (inactive),-0.53% (inactive),79.3,78.8,-2.47% (inactive),-2.3% (inactive)
CC(C(=O)NCc1cccnc1)N1C(=O)c2ccccc2C1=O (stereo not given),103,97% (inactive),103% (inactive),99.9% (inactive),93.7% (inactive),-3.79% (inactive),97.5,93.7,-3.03% (inactive),-4.36% (inactive)
CCOC(=O)CSc1nc2cccnc2n1-c1ccc(F)cc1,108,117% (inactive),108% (inactive),103% (inactive),102% (inactive),9.83% (inactive),92.4,102,-4.8% (inactive),-8.1% (inactive)
COC(=O)CNC(=O)c1c(C)cc(=O)oc1C,89.5,104% (inactive),89.5% (inactive),90.3% (inactive),97.1% (inactive),5.65% (inactive),91.4,97.1,-4.27% (inactive),-8.55% (inactive)
CC1(C)CC(=O)C(CC2=C(O)CC(C)(C)CC2=O)=C(O)C1,95,91% (inactive),95% (inactive),94.4% (inactive),102% (inactive),10.5% (inactive),91.8,102,-3.68% (inactive),-4% (inactive)
O=C(Oc1ccc(Cl)cc1N1C(=O)CCC1=O)c1ccco1,96.5,74% (inactive),96.5% (inactive),78% (inactive),90.9% (inactive),3.6% (inactive),87.3,90.9,-3.65% (inactive),2.46% (inactive)
CCOC(=O)C1CCN(c2nc3ccccc3nc2C(C#N)C(=O)OCCOC)CC1 (stereo not given),97,98% (inactive),97% (inactive),78.3% (inactive),79.4% (inactive),27.7% (inactive),51.7,79.4,-6.71% (inactive),0.16% (inactive)
Cc1cccc(NC2SC(=O)N(c3ccccc3)C2=O)c1 (stereo not given),100,81% (inactive),100% (inactive),88.9% (inactive),87.6% (inactive),-10.4% (inactive),97.9,87.6,-3.25% (inactive),-5.5% (inactive)
CCOC(=O)N1CCN(S(=O)(=O)c2ccc(F)c(C(=O)Nc3cc(C)cc(C)c3)c2)CC1,76,112% (inactive),76% (inactive),78.6% (inactive),83.3% (inactive),1.41% (inactive),81.9,83.3,-2.11% (inactive),-11.8% (inactive)
O=C(c1ccc(Cl)cc1)N1CCCCC(Sc2nnc(-c3ccc4c(c3)OCO4)o2)C1=O (stereo not given),118,76% (inactive),118% (inactive),62% (inactive),88.5% (inactive),-3.4% (inactive),91.9,88.5,-6.49% (inactive),5.56% (inactive)
Cc1ccc(S(=O)(=O)n2nc(OC(=O)c3ccco3)cc2N)cc1,92.5,106% (inactive),92.5% (inactive),96.4% (inactive),88.8% (inactive),4.73% (inactive),84,88.8,-6.32% (inactive),-1.45% (inactive)
CCCC(NC(=O)CNC(=O)C(C)(C)C)C(=O)O (stereo not drawn) (Piv-Gly-[ξNva]-OH),91,91.5% (inactive),91% (inactive),96.1% (inactive),97.5% (inactive),1.52% (inactive),96,97.5,-2% (inactive),-3.71% (inactive)
CC(C)=CCCC(C)N(C=O)C(C)CCC=C(C)C (stereo not given),84.5,94% (inactive),84.5% (inactive),76.3% (inactive),87.8% (inactive),7.05% (inactive),80.7,87.8,-0.68% (inactive),-2.7% (inactive)
COCCNC(=O)c1ccc2c(c1)nc(C)n2-c1cccc(F)c1,129,79.5% (inactive),129% (inactive),92.7% (inactive),90.5% (inactive),-0.17% (inactive),90.6,90.5,-0.92% (inactive),4.35% (inactive)
